Experimental findings from ChEMBL document CHEMBL1821604, “Anticancer activity and cDNA microarray studies of a (RS)-1,2,3,5-tetrahydro-4,1-benzoxazepine-3-yl]-6-chloro-9H-purine, and an acyclic (RS)-O,N-acetalic 6-chloro-7H-purine” (Eur J Med Chem, 2011) are described below.

Common to all, as to format: functional
Test [1] relates to HT-29. The test is described as follows: Upregulation of COL1A1 gene expression in human HT-29 cells at IC50 after 48 hrs by cDNA microarray technique relative to control.
Test [2] deals with MCF7. The test is described as follows: Down regulation of FLJ37562 gene expression in human MCF7 cells at IC50 after 48 hrs by cDNA microarray technique relative to control. The method, boiled down: (§1)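 Cells (8 × 10⁶) were cultured in DMEM with 10% heat-inactivated FBS at 37 °C under 5% CO₂. They were exposed for 48 h to compound at its IC₅₀, with DMSO-treated parallel cultures as controls (final DMSO ≤0.1% v/v). Total RNA was isolated by trizol/chloroform phase separation, RNeasy column cleanup and on-column DNase, then quantified by OD260/OD280. Expression was profiled by cDNA microarray relative to control.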

Test [3] relates to MCF7. The test is described as follows: Down regulation of DOK5 gene expression in human MCF7 cells at IC50 after 48 hrs by cDNA microarray technique relative to control. The method, boiled down:
as §1

The test system of test [4] is MCF7. Nature of the test: Down regulation of DKFZp667G2110 gene expression in human MCF7 cells at IC50 after 48 hrs by cDNA microarray technique relative to control. The essentials: (§2)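 8 × 10⁶ cells exposed 48 h to compound at its IC50 concentration; total RNA isolated with trizol/chloroform and RNeasy columns including on-column DNase step; RNA quantified by OD 260/280; DMSO-treated cultures as control.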

Test [5] relates to MCF7. Nature of the test: Down regulation of CD72 gene expression in human MCF7 cells at IC50 after 48 hrs by cDNA microarray technique relative to control. The method, boiled down: as §2
For test [6], the system named is MCF7. The test is described as follows: Down regulation of PARK2 gene expression in human MCF7 cells at IC50 after 48 hrs by cDNA microarray technique relative to control.
In test [7] the test system is MCF7. Nature of the test: Down regulation of C21orf42 gene expression in human MCF7 cells at IC50 after 48 hrs by cDNA microarray technique relative to control. The essentials:
as §2

Test [8] deals with MCF7. Nature of the test: Down regulation of SNTG1 gene expression in human MCF7 cells at IC50 after 48 hrs by cDNA microarray technique relative to control.
Test [9] deals with MCF7. The test is described as follows: Down regulation of AF147723 gene expression in human MCF7 cells at IC50 after 48 hrs by cDNA microarray technique relative to control. The method, boiled down: as §2
Test [10] concerns HT-29. Nature of the test: Down regulation of P53AIP1 gene expression in human HT-29 cells at IC50 after 48 hrs by cDNA microarray technique relative to control.
The subject of test [11] is HT-29. The test is described as follows: Down regulation of ETV1 gene expression in human HT-29 cells at IC50 after 48 hrs by cDNA microarray technique relative to control. The essentials: as §1
The test system of test [12] is HT-29. Nature of the test: Down regulation of NFATC1 gene expression in human HT-29 cells at IC50 after 48 hrs by cDNA microarray technique relative to control.
In test [13] the test system is HT-29. Nature of the test: Down regulation of PARK2 gene expression in human HT-29 cells at IC50 after 48 hrs by cDNA microarray technique relative to control.
The subject of test [14] is MCF7. The test is described as follows: Upregulation of NRTN gene expression in human MCF7 cells at IC50 after 48 hrs by cDNA microarray technique relative to control.
Test [15] has as its system MCF7. The test is described as follows: Upregulation of WBSCR27 gene expression in human MCF7 cells at IC50 after 48 hrs by cDNA microarray technique relative to control.
Test [16] has as its system MCF7. Nature of the test: Upregulation of CD84 gene expression in human MCF7 cells at IC50 after 48 hrs by cDNA microarray technique relative to control.
The test system of test [17] is MCF7. Nature of the test: Upregulation of ROS1 gene expression in human MCF7 cells at IC50 after 48 hrs by cDNA microarray technique relative to control.
In test [18] the test system is MCF7. Nature of the test: Upregulation of HMGCS2 gene expression in human MCF7 cells at IC50 after 48 hrs by cDNA microarray technique relative to control.
For test [19], the system named is HT-29. The test is described as follows: Down regulation of AK5 gene expression in human HT-29 cells at IC50 after 48 hrs by cDNA microarray technique relative to control. The essentials:
as §2

Test [20] relates to MCF7. The test is described as follows: Upregulation of ABCD2 gene expression in human MCF7 cells at IC50 after 48 hrs by cDNA microarray technique relative to control.
For test [21], the system named is MCF7. Nature of the test: Upregulation of LCN12 gene expression in human MCF7 cells at IC50 after 48 hrs by cDNA microarray technique relative to control.
Test [22] relates to MCF7. The test is described as follows: Down regulation of DKFZp727G131 gene expression in human MCF7 cells at IC50 after 48 hrs by cDNA microarray technique relative to control. The method, boiled down:
as §2

For test [23], the system named is MCF7. Nature of the test: Down regulation of FLJ12985 gene expression in human MCF7 cells at IC50 after 48 hrs by cDNA microarray technique relative to control. The essentials: as §1
Test [24] concerns HT-29. The test is described as follows: Down regulation of HUS1B gene expression in human HT-29 cells at IC50 after 48 hrs by cDNA microarray technique relative to control. The essentials: as §1
The subject of test [25] is MCF7. Nature of the test: Upregulation of ZNF505 gene expression in human MCF7 cells at IC50 after 48 hrs by cDNA microarray technique relative to control.
The subject of test [26] is MCF7. The test is described as follows: Upregulation of MRPL49 gene expression in human MCF7 cells at IC50 after 48 hrs by cDNA microarray technique relative to control.
The test system of test [27] is MCF7. The test is described as follows: Upregulation of CD1B gene expression in human MCF7 cells at IC50 after 48 hrs by cDNA microarray technique relative to control.
The subject of test [28] is MCF7. Nature of the test: Upregulation of LRRC48 gene expression in human MCF7 cells at IC50 after 48 hrs by cDNA microarray technique relative to control.
In test [29] the test system is MCF7. The test is described as follows: Upregulation of ATP12A gene expression in human MCF7 cells at IC50 after 48 hrs by cDNA microarray technique relative to control.
The test system of test [30] is MCF7. The test is described as follows: Down regulation of C11orf8 gene expression in human MCF7 cells at IC50 after 48 hrs by cDNA microarray technique relative to control. The method, boiled down:
as §2

Test [31] deals with MCF7. The test is described as follows: Down regulation of PARP9 gene expression in human MCF7 cells at IC50 after 48 hrs by cDNA microarray technique relative to control.
Test [32] has as its system MCF7. Nature of the test: Down regulation of TSGA10 gene expression in human MCF7 cells at IC50 after 48 hrs by cDNA microarray technique relative to control.
The subject of test [33] is HT-29. The test is described as follows: Upregulation of TUBB4 gene expression in human HT-29 cells at IC50 after 48 hrs by cDNA microarray technique relative to control.
Test [34] has as its system HT-29. The test is described as follows: Upregulation of KIAA0553 gene expression in human HT-29 cells at IC50 after 48 hrs by cDNA microarray technique relative to control.
Test [35] has as its system HT-29. The test is described as follows: Down regulation of MGC2654 gene expression in human HT-29 cells at IC50 after 48 hrs by cDNA microarray technique relative to control.
In test [36] the test system is HT-29. The test is described as follows: Down regulation of SFRS5 gene expression in human HT-29 cells at IC50 after 48 hrs by cDNA microarray technique relative to control.
The subject of test [37] is HT-29. The test is described as follows: Down regulation of POLE gene expression in human HT-29 cells at IC50 after 48 hrs by cDNA microarray technique relative to control.
The subject of test [38] is HT-29. Nature of the test: Down regulation of CARHSP1 gene expression in human HT-29 cells at IC50 after 48 hrs by cDNA microarray technique relative to control. The essentials:
as §2

SMILES strings stand for the structures.

In the case of `COC(CN(c1ccccc1CO)S(=O)(=O)c1ccccc1[N+](=O)[O-])n1cnc2ncnc(Cl)c21` (racemic), the “fold change (FC)” value was 4.97 in the test on HT-29 [1]; -2.08 in the test on MCF7 [2]; -2.11 in the test with MCF7 [3]; -2.15 with MCF7 [4]; -2.17 in the test on MCF7 [5]; -2.2 with MCF7 [6]. The “fold change (FC)” value is on record as -2.31 with MCF7 [7]; -2.46 with MCF7 [8]; -2.66 in the test on MCF7 [9]; -2.06 in the test with HT-29 [10]; -2.63 in the test with HT-29 [11]; -2.78 with HT-29 [12]. The “fold change (FC)” value is -2.96 with HT-29 [13]; 4.22 in the test on MCF7 [14]; 3.59 in the test with MCF7 [15]; 3.37 in the test with MCF7 [16]; 2.59 with MCF7 [17]; 2.39 with MCF7 [18]. Moreover, the “fold change (FC)” value with HT-29 [19] is reported as -3.52; in the test on MCF7 [20], 2.25; in the test on MCF7 [21], 2.24; in the test on MCF7 [22] it was -2.03; in the test with MCF7 [23], -2.11.

In the case of `O=C(OCC1c2ccccc2-c2ccccc21)N1CC(n2cnc3c(Cl)ncnc32)OCc2ccccc21` (racemic), the “fold change (FC)” value in the test with HT-29 [24] was -2.3; with MCF7 [25], 5.62; with MCF7 [26], 3.12; in the test with MCF7 [27], 2.31; in the test with MCF7 [28] it was 2.18; in the test with MCF7 [29] it was 2.05. The “fold change (FC)” value in the test on MCF7 [30] is -2.88; with MCF7 [31], -3.23; with MCF7 [32], -3.3; in the test on HT-29 [33], 3.23; in the test with HT-29 [34], 2.07; with HT-29 [35], -2.02. The “fold change (FC)” value with HT-29 [36] is listed as -2.06; in the test on HT-29 [37], -2.12; with HT-29 [38], -2.12.
